Published values gathered from unrelated publications.
Lines come from different studies, so protocols differ. In brackets after ≈: the same amount, converted by molar mass.

For `CC(=O)ON=C1C=CC(=C(C#N)c2ccccc2)C=C1`, the MFC was 16 µg/mL (≈ 60.5 µM) (Candidozyma auris; microbial killing, broth dilution; 48 h).
`CCOC(=O)C1=C(CSC2=NCCS2)NC(=O)NC1c1ccc(C(C)C)cc1` (stereo not shown) has an IC50 of 190 µM (DPPH scavenging).
The IC50 of `CCCCCCCCCCCC1NCCc2cc(O)c(O)cc21` (stereo not shown) is reported as 27.9 µM (DPPH scavenging, absorbance; 30 min, dark).
`CCON=C1C=CC(=C(C#N)c2ccccc2)C=C1` gave an MIC of 256 µg/mL (≈ 1020 µM) (Candidozyma auris; microbial growth, broth dilution; 48 h).
With `CCOC(=O)C1=C(CCl)NC(=O)NC1c1ccc(OC)cc1` (stereo not shown) the IC50 was 150 µM (DPPH scavenging).
For `O=C(C[C@@H](C(F)F)n1ccc(F)n1)N1CCC(O)(Cn2cnc3c(cnn3-c3ccc(F)cc3)c2=O)CC1`, the viability was 24% (CAPAN-1; cell growth or viability, SRB; 20 µM, 5 days).
With `CCOC(=O)C1=C(CSC2=NCCS2)NC(=O)NC1c1cccc(OC)c1` (stereo not shown) the IC50 was 150 µM (DPPH scavenging).
For `N[C@@H](CO)C(=O)Nc1ccccc1/N=c1\cc(-c2ccc3c(c2)OCO3)oc2ccccc12`, the inhibition was 16.3% (MCF7; cell growth or viability, CCK-8; 1 µM).
The IC50 of `CCCCCCCCC1NCCc2cc(O)c(O)cc21` (stereo not shown) is reported as 65.3 µM (DPPH scavenging, absorbance; 30 min, dark).
The IC50 of `CCOC(=O)C1=C(CSC2=NCCS2)NC(=O)NC1c1cccc(F)c1` (stereo not shown) is reported as 201 µM (DPPH scavenging).
`N#CC(=C1C=CC(=NOC(=O)OCc2ccccc2)C=C1)c1ccccc1` has an MFC of 128 µg/mL (≈ 359 µM) (Candidozyma auris; microbial killing, broth dilution; 48 h).
For `Oc1ccc(C2NCCc3cc(O)c(O)cc32)cc1O` (stereo not shown), the IC50 was 8.14 µM (DPPH scavenging, absorbance; 30 min, dark).
For `NCC(=O)Nc1ccccc1/N=c1\cc(-c2ccc3c(c2)OCCO3)oc2cc(F)ccc12`, the inhibition was -2.78% (MCF7; cell growth or viability, CCK-8; 1 µM).
`C#CCOC(=O)ON=C1C=CC(=C(C#N)c2ccccc2)C=C1` has an MFC of 32 µg/mL (≈ 105 µM) (Candidozyma auris; microbial killing, broth dilution; 48 h).
`CCOC(=O)C1=C(CCl)NC(=O)NC1c1ccc(F)cc1` (stereo not shown) gave an IC50 of 246 µM (DPPH scavenging).
`COc1cc(C2NCCc3cc(O)c(O)cc32)ccc1O` (stereo not shown) has an IC50 of 8.15 µM (DPPH scavenging, absorbance; 30 min, dark).
With `C=CC(=O)ON=C1C=CC(=C(C#N)c2ccccc2)C=C1` the MIC was 16 µg/mL (≈ 57.9 µM) (Candidozyma auris; microbial growth, broth dilution; 48 h).
With `CCCCCCCCCCCCCCCCCC1NCCc2cc(O)c(O)cc21` (stereo not shown) the IC50 was 34.8 µM (DPPH scavenging, absorbance; 30 min, dark).
`C#CCON=C1C=CC(=C(C#N)c2ccccc2)C=C1` gave an MIC of 32 µg/mL (≈ 123 µM) (Candidozyma auris; microbial growth, broth dilution; 48 h).
With `Oc1cc2c(cc1O)C(Cc1ccccc1)NCC2` (stereo not shown) the IC50 was 19.7 µM (DPPH scavenging, absorbance; 30 min, dark).
With `CCOC(=O)C1=C(CSC2=NCCS2)NC(=O)NC1c1ccc(F)cc1` (stereo not shown) the IC50 was 157 µM (DPPH scavenging).
With `NCCCC(=O)Nc1ccccc1/N=c1\cc(-c2ccc3c(c2)OCO3)oc2ccccc12` the inhibition was 10.2% (MCF7; cell growth or viability, CCK-8; 1 µM).
